Only some compounds are listed: those with a hit (about 3.5% of all), similar ones and a draw of the others.
DENV2 CPE rescue: inhibitors of DENV2 cytopathic effect; DENV2-infected cells, cytopathic effect rescue, plate reader; CPE inhibition, % at 9.99 µM; hit rate 1.7% among 350,000; in the data active = CPE inhibition above about 20%, passing the limit was not always enough; tested in BHK-21 cells
rRNA inh HTS: selective bacterial rRNA inhibition in E. coli. hit rate 1.6% among 350,000. E. coli WT GFP vs humanized-ribosome RFP mutants, fluorescence, 24 h; hits give low values; DMSO median 0, no signal -100. GFP signal change (wild-type ribosome), % (no concentration beside the values);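 active = significant combined selectivity score with lowered wild-type GFP, culture density cut under 30%, mutant RFP and density less affected; inactive = any of these conditions unmet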
PglD DTNB: PglD (C. jejuni) enzyme inhibition. AID 602405. purified PglD enzyme, DTNB colorimetric CoA detection. hit rate 0.098% among 360,000. inhibition, % at 12.5 µM; in the data active = inhibition above about 16%, passing the limit was not always enough
Env fusion inh: inhibitors of HIV Env-mediated cell fusion; hit rate 1.1% among 360,000; HeLa-JRFL Env/CEM21 cell fusion, luciferase; AID 651610; inhibition, % at 12.3 µM;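 active = mean replicate inhibition score of at least 50 and every replicate individually at or above 50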
FN deposit inh: fibronectin deposition inhibition. inhibition, % at 12.6 µM. hit rate 0.086% among 350,000. AH1F fibroblasts, Alexa488-fibronectin deposition fluorescence, overnight;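 active = mean inhibition across replicates of 30% or more, regardless of how many single replicates reach that level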
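test system = AH1F fibroblasts assembling fluorescent fibronectin matrix | quantity = 10000 AH1F cells per well | buffer or medium = DMEM plus 2% serum, read in PBS | doses = single dose, pinned | incubation = 1 h cell attachment, overnight exposure to compound and label | detection = fluorescence at 485 nm excitation, 525 nm emission | read-out basis = inhibition from reduced deposited-fibronectin fluorescence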
PGC1a acetyl inh: lowers PGC1a acetylation signal in U2OS cells; AlphaScreen anti-acetyl-lysine; with virally co-expressed GCN5 acetyltransferase; inhibition, % at 15.6 µM; hit rate 0.17% among 350,000;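 active = every replicate shows inhibition of at least 40%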
Large screens that a line does not name were inactive; ! = repeats disagree; [ ] = another dose, or the depositor's remark.

COCCn1nnnc1C(c1cccs1)N1CCN(c2nc3ccccc3s2)CC1 (stereo not given)	rRNA inh HTS -22 (no result: DENV2 CPE rescue, Env fusion inh, FN deposit inh)
C=C(C)CN(CC)c1nc(N)c2c(N)nc3c(c2c1C#N)CC(=O)N3C12CC3CC(CC(C3)C1)C2	Env fusion inh 80 (no result: DENV2 CPE rescue, rRNA inh HTS, PGC1a acetyl inh)
Cc1ccc(NC(=O)CN(C)CC(=O)Nc2ccccc2Oc2ccccc2)cc1	rRNA inh HTS -35 (no result: PglD DTNB)
CCN(CC)S(=O)(=O)c1ccc(N2CCOCC2)c(NC(=O)c2ccc(OC)c([N+](=O)[O-])c2)c1	none
CC(C)(CNS(C)(=O)=O)SCc1ccc(Cl)cc1	rRNA inh HTS -32 (no result: PglD DTNB)
CO[C@@H]1CN(C)C(=O)c2cc(NC(=O)Nc3ccccc3Cl)ccc2OC[C@@H](C)N(C(C)=O)C[C@H]1C	none
N=c1c2c(ncn1CCCO)Oc1c(ccc3ccccc13)C2c1ccccc1 (stereo not given)	rRNA inh HTS -39.6 (no result: PglD DTNB, PGC1a acetyl inh)
O=C(Nc1cc(F)ccc1F)N1CCCCN2[C@H](CO)[C@H](c3ccc(-c4ccncc4)cc3)[C@@H]2C1	none (no result: Env fusion inh, FN deposit inh)
Cc1ccc(O)c(/C=N/NC(=O)CN2CCCC2)c1	PGC1a acetyl inh 84
O=C(N/N=C/c1ccc2c(c1)OCO2)c1ccc(Br)o1	none (no result: DENV2 CPE rescue, rRNA inh HTS, PglD DTNB, PGC1a acetyl inh)
COc1ccc(CN(C)C[C@@H]2OCCCC[C@H](C)Oc3ccc(NC(=O)Nc4c(C)noc4C)cc3C(=O)N([C@@H](C)CO)C[C@@H]2C)cc1	none (no result: FN deposit inh)
CN1CCN(C(=O)C[C@H]2CC[C@@H]3[C@H](COC[C@@H](O)CN3S(=O)(=O)c3cccc(Cl)c3)O2)CC1	DENV2 CPE rescue 23 (no result: Env fusion inh)
O=S(=O)(/N=C(/c1ccc(F)cc1)N1CCCCC1)c1ccc(Cl)cc1	rRNA inh HTS -22 (no result: PGC1a acetyl inh)
O=C(C[C@H]1C=C[C@H](NC(=O)NC2CCCCC2)[C@@H](CO)O1)NCc1ccc(F)cc1	none
C[C@@H]1CCCCO[C@H](CN(C)C(=O)C2CCCCC2)[C@@H](C)CN([C@H](C)CO)C(=O)c2cc(NC(=O)Nc3ccc4c(c3)OCO4)ccc2O1	DENV2 CPE rescue inconclusive (no result: FN deposit inh)
COc1ccccc1C#Cc1cnc2c(c1)C(=O)N([C@@H](C)CO)C[C@H](C)[C@H](CN(C)CC1CC1)O2	none (no result: PglD DTNB, Env fusion inh)
CCCNC(=O)Nc1ccc2c(c1)OC[C@H](C)N(Cc1ccccn1)C[C@@H](C)[C@@H](OC)CN(C)C2=O	none (no result: Env fusion inh)
O=C(c1ccc(S(=O)(=O)c2ccc(F)cc2)c([N+](=O)[O-])c1)N1CCCCCC1	none
O=C(Nc1nnc(-c2ccccn2)o1)c1cccc(Br)c1	none (no result: DENV2 CPE rescue, rRNA inh HTS, Env fusion inh)
O=C(c1ccccc1F)N1CC[C@@H]2[C@H](CO)Nc3ccc(C#Cc4ccccc4F)cc3[C@@H]21	DENV2 CPE rescue 62 (no result: Env fusion inh)
COc1cc(OC)cc(-c2oc(=O)c3cc(OC)c(OC)cc3c2C#CCCO)c1	DENV2 CPE rescue 30
CC(=O)c1ccc(N2CCN(C(=S)Nc3ccc(Cl)c(Cl)c3)CC2)cc1	DENV2 CPE rescue 53.3 (no result: PglD DTNB, FN deposit inh, PGC1a acetyl inh)
N#Cc1c(NC(=O)CSc2ncc(-c3ccccc3)n2CC2CCCO2)sc2c1CCCC2 (stereo not given)	Env fusion inh 68 (no result: DENV2 CPE rescue, rRNA inh HTS)
O=C(C[C@H]1C[C@H]2c3cc(NC(=O)C4CCC4)ccc3O[C@H]2[C@H](CO)O1)NCCc1ccccc1	none (no result: FN deposit inh)
c1ccc(CCNc2ncnc3ccccc23)cc1	none (no result: PglD DTNB, PGC1a acetyl inh)
CCS(=O)(=O)Nc1ccc2c(c1)C(=O)N(C)C[C@H](OC)[C@@H](C)CN(C(=O)C1CCC1)[C@H](C)CO2	Env fusion inh 61[16.7 µM] (no result: FN deposit inh)
CCC(=O)Nc1ccc2c(c1)C(=O)N(C)[C@H]1CC[C@H](CC(=O)Nc3c(F)cccc3F)O[C@@H]1CO2	none (no result: DENV2 CPE rescue, FN deposit inh, PGC1a acetyl inh)
C#CCOCCOCCOCCNc1nc(OC)nc(N2CCN(C(=O)[C@H](CCC(=O)O)n3cc(C(N)CO)nn3)CC2)n1 (stereo not given in full)	DENV2 CPE rescue 23
N/C(Cc1ccc(Cl)cc1Cl)=N\OC(=O)c1ccc(Br)o1	rRNA inh HTS -22.3
CCCCCCc1cc2cc(-c3nnc(-c4ccccc4OC)o3)c(=O)oc2cc1O	Env fusion inh 88 (no result: DENV2 CPE rescue, rRNA inh HTS, PGC1a acetyl inh)
C[C@H]1CN([C@@H](C)CO)C(=O)c2cccc(NC(=O)NC3CCCCC3)c2O[C@@H]1CN(C)CC1CCCCC1	DENV2 CPE rescue 30 (no result: FN deposit inh)
CCOc1cc(/C=N/NC(=O)c2ccccc2OCc2ccc(F)cc2)ccc1O	rRNA inh HTS -21 (no result: PGC1a acetyl inh)
Cc1ccc(-c2nc(N3CCN(C)CC3)c3ccccc3n2)cc1	DENV2 CPE rescue 25, rRNA inh HTS -27
CCOC(=O)C1=C(C)N=C2c3ccccc3C(=O)C2C1c1ccc(Cl)cc1 (stereo not given)	Env fusion inh 84 (no result: DENV2 CPE rescue, rRNA inh HTS, PglD DTNB, PGC1a acetyl inh)
Cc1ccc(S(=O)(=O)NCc2c(Cl)cccc2Oc2ccccc2)cc1	none (no result: DENV2 CPE rescue, rRNA inh HTS, Env fusion inh, FN deposit inh)
CCNC(=O)C[C@@H]1CC[C@H]2[C@H](COc3ccc(NC(=O)c4cscn4)cc3C(=O)N2C)O1	none
O=C(C[C@H]1CC[C@@H]2[C@H](COC[C@@H](O)CN2Cc2ccc(F)cc2)O1)NCc1ccccc1Cl	none (no result: Env fusion inh)
O=C(C[C@@H]1CC[C@H](NS(=O)(=O)c2ccc(F)cc2)[C@@H](CO)O1)NC1CCC1	none (no result: FN deposit inh)
COc1cccc(NC(=O)N2CC3(C2)[C@H](c2ccccc2)[C@@H](CO)N3C(=O)C2CC2)c1	none (no result: PglD DTNB)
CCCc1cc(CNC(=O)C2CCC(=O)N(CCc3cccc(F)c3)C2)on1 (stereo not given)	DENV2 CPE rescue 55
CCCCc1c(-c2ccccc2F)ncn1CCc1ccccc1OC	Env fusion inh 65 (no result: PglD DTNB, PGC1a acetyl inh)
CC(=O)N(C)C[C@@H]1Oc2ccc(NS(C)(=O)=O)cc2CC(=O)N(C)C[C@@H]1C	none (no result: DENV2 CPE rescue, PglD DTNB, Env fusion inh, PGC1a acetyl inh)
COc1ccc(CC(=O)O/N=C(\N)c2ccc(C)cc2)cc1	rRNA inh HTS -22
C[C@@H]1CN([C@H](C)CO)C(=O)Cc2cc(NC(=O)Nc3ccc(F)cc3)ccc2O[C@@H]1CN(C)CC1CC1	none (no result: FN deposit inh)
COc1ccc(OC)c(NC(=O)c2ccc(NC(C)=O)cc2)c1	none (no result: DENV2 CPE rescue, rRNA inh HTS, PglD DTNB, Env fusion inh, FN deposit inh)
O=C(NCc1ccccc1)c1ccc([N+](=O)[O-])cc1	Env fusion inh inconclusive (no result: PglD DTNB, PGC1a acetyl inh)
CCN1[C@@H]2c3ccc(-c4ccccc4)c(=O)n3C[C@H]1[C@H](CO)[C@H]2C(=O)Nc1ccccc1	none (no result: Env fusion inh, FN deposit inh, PGC1a acetyl inh)
COCC(=O)N1[C@@H]2c3ccc(-c4ccccc4)c(=O)n3C[C@H]1[C@H](CO)[C@H]2C(=O)NCc1ccccn1	none (no result: FN deposit inh, PGC1a acetyl inh)
O=C(NC(=S)Nc1cccc2[nH]ncc12)c1ccccc1	none
CCC1CCCCN1S(=O)(=O)c1ccc(C(=O)Nc2nnc(C3CC3)o2)cc1 (stereo not given)	none (no result: rRNA inh HTS, PGC1a acetyl inh)
C[C@@H]1CCCCO[C@H](CN(C)S(=O)(=O)c2cccs2)[C@@H](C)CN([C@H](C)CO)C(=O)c2cc(NC(=O)c3ccccc3)ccc2O1	none (no result: FN deposit inh)
Nc1cc2nsnc2cc1Br	PGC1a acetyl inh 60 (no result: DENV2 CPE rescue, rRNA inh HTS, Env fusion inh, FN deposit inh)
Cc1noc(C)c1S(=O)(=O)Nc1ccc2c(c1)C(=O)N([C@H](C)CO)C[C@H](C)[C@H](CN(C)Cc1ccc(C(=O)Nc3ccccc3N)cc1)OCCCC[C@@H](C)O2	none (no result: PglD DTNB, Env fusion inh, FN deposit inh)
COc1ccccc1CNc1nc(NCc2cnc(C)cn2)c2sccc2n1	FN deposit inh 35 (no result: PGC1a acetyl inh)
CCOC(=O)C1CCN(c2c([N+](=O)[O-])c(C(Cl)Cl)nn2-c2ccccc2)CC1	none (no result: DENV2 CPE rescue, rRNA inh HTS)
OC(c1ccccc1)(c1nc(-c2cccc(C(F)(F)F)c2)cs1)C(F)(F)F (stereo not given)	none

Assay outcomes: PubChem BioAssay, Broad Institute
